How the values were obtained:
Type in all cases: functional
MDA-MB-468 = assay: Anticancer activity against human MDA-MB-468 cells assessed as cell growth at 10 uM after 48 hrs by sulforhodamine B assay relative to control; details: MDA-MB-468, 48 h, read-out: Activity
How it was run: (§1)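 Single-dose NCI-60 panel screen: compound added at 10 µM and the culture incubated 48 h. The end point was read by protein staining with sulforhodamine B. The value is percent growth of treated cells relative to untreated control cells, reported as a mean graph across the panel.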

OVCAR-4 = assay: Anticancer activity against human OVCAR4 cells assessed as cell growth at 10 uM after 48 hrs by sulforhodamine B assay relative to control; details: OVCAR-4, 48 h, read-out: Activity; how it was run: as §1
MOLT-4 = assay: Anticancer activity against human MOLT4 cells assessed as cell growth at 10 uM after 48 hrs by sulforhodamine B assay relative to control; details: MOLT-4, 48 h, read-out: Activity; how it was run: as §1
CAKI-1 = assay: Anticancer activity against human Caki1 cells assessed as cell growth at 10 uM after 48 hrs by sulforhodamine B assay relative to control; details: CAKI-1, 48 h, read-out: Activity; how it was run: as §1
DU-145 = assay: Anticancer activity against human DU145 cells assessed as cell growth at 10 uM after 48 hrs by sulforhodamine B assay relative to control; details: DU-145, 48 h, read-out: Activity; how it was run: as §1
NCI-H460 = assay: Anticancer activity against human NCI-H460 cells assessed as cell growth at 10 uM after 48 hrs by sulforhodamine B assay relative to control; details: NCI-H460, 48 h, read-out: Activity; how it was run: as §1
SR [1] = assay: Anticancer activity against human SR cells assessed as cell growth at 10 uM after 48 hrs by sulforhodamine B assay relative to control; details: read-out: Activity
How it was run: (§2)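 NCI-60 single-dose screen: compound added at 10 µM, cultures incubated 48 h. End point by sulforhodamine B protein-binding dye. Value reported as percent growth of treated cells relative to untreated control cells.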

BT-549 [2] = assay: Anticancer activity against human BT549 cells assessed as cell growth at 10 uM after 48 hrs by sulforhodamine B assay relative to control; details: BT-549, 48 h, read-out: Activity; how it was run: as §1
SF-268 = assay: Anticancer activity against human SF268 cells assessed as cell growth at 10 uM after 48 hrs by sulforhodamine B assay relative to control; details: SF-268, 48 h, read-out: Activity; how it was run: as §1
EKVX = assay: Anticancer activity against human EKVX cells assessed as cell growth at 10 uM after 48 hrs by sulforhodamine B assay relative to control; details: read-out: Activity; how it was run: as §1
IGROV-1 = assay: Anticancer activity against human IGROV1 cells assessed as cell growth at 10 uM after 48 hrs by sulforhodamine B assay relative to control; details: IGROV-1, 48 h, read-out: Activity; how it was run: as §1
COLO 205 = assay: Anticancer activity against human COLO205 cells assessed as cell growth at 10 uM after 48 hrs by sulforhodamine B assay relative to control; details: COLO 205, 48 h, read-out: Activity; how it was run: as §1
SK-OV-3 = assay: Anticancer activity against human SKOV3 cells assessed as cell growth at 10 uM after 48 hrs by sulforhodamine B assay relative to control; details: SK-OV-3, 48 h, read-out: Activity; how it was run: as §1
SR [3] = assay: Growth inhibition of human SR cells incubated for 48 hrs by sulforhodamine B assay; details: for CC50: read-out: LC50 (the source's name)
How it was run: (§3)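 NCI 60 human tumour cell line panel, five-dose study at 0.01, 0.1, 1, 10 and 100 µM, 48 h incubation. Sulforhodamine B protein-binding dye end point. GI50 (50% decrease in net cell growth), TGI (total growth inhibition) and LC50 (net 50% loss of initial cells) read from log concentration versus % growth inhibition curves.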

U-251 = assay: Growth inhibition of human U251 cells incubated for 48 hrs by sulforhodamine B assay; details: U-251, 48 h; for CC50: read-out: LC50 (the source's name); how it was run: as §3
SK-MEL-5 = assay: Anticancer activity against human SK-MEL-5 cells assessed as cell growth at 10 uM after 48 hrs by sulforhodamine B assay relative to control; details: SK-MEL-5, 48 h, read-out: Activity; how it was run: as §1
HT-29 = assay: Anticancer activity against human HT-29 cells assessed as cell growth at 10 uM after 48 hrs by sulforhodamine B assay relative to control; details: HT-29, 48 h, read-out: Activity; how it was run: as §1
RXF 393 = assay: Anticancer activity against human RXF393 cells assessed as cell growth at 10 uM after 48 hrs by sulforhodamine B assay relative to control; details: RXF 393, 48 h, read-out: Activity; how it was run: as §1
NCI-H23 = assay: Anticancer activity against human NCI-H23 cells assessed as cell growth at 10 uM after 48 hrs by sulforhodamine B assay relative to control; details: NCI-H23, 48 h, read-out: Activity; how it was run: as §1
NCI-H226 = assay: Anticancer activity against human NCI-H226 cells assessed as cell growth at 10 uM after 48 hrs by sulforhodamine B assay relative to control; details: NCI-H226, 48 h, read-out: Activity; how it was run: as §1
NCI/ADR-RES = assay: Anticancer activity against human NCI/ADR-RES cells assessed as cell growth at 10 uM after 48 hrs by sulforhodamine B assay relative to control; details: read-out: Activity; how it was run: as §1
A498 = assay: Anticancer activity against human A498 cells assessed as cell growth at 10 uM after 48 hrs by sulforhodamine B assay relative to control; details: A498, 48 h, read-out: Activity; how it was run: as §1
BT-549 [4] = assay: Growth inhibition of human BT549 cells incubated for 48 hrs by sulforhodamine B assay; details: BT-549, 48 h; for CC50: read-out: LC50 (the source's name)
How it was run: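 NCI-60 five-dose screen at 0.01, 0.1, 1, 10 and 100 µM, 48 h incubation, sulforhodamine B end point. GI50 (50% decrease in net growth), TGI (total growth inhibition) and LC50 (net 50% loss of initial cells) taken from log concentration versus % growth inhibition curves.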

PC-3 = assay: Anticancer activity against human PC3 cells assessed as cell growth at 10 uM after 48 hrs by sulforhodamine B assay relative to control; details: PC-3, 48 h, read-out: Activity; how it was run: as §1
CCRF-CEM = assay: Anticancer activity against human CCRF-CEM cells assessed as cell growth at 10 uM after 48 hrs by sulforhodamine B assay relative to control; details: read-out: Activity; how it was run: as §1
UACC-257 = assay: Anticancer activity against human UACC257 cells assessed as cell growth at 10 uM after 48 hrs by sulforhodamine B assay relative to control; details: UACC-257, 48 h, read-out: Activity; how it was run: as §2
HL-60(TB) = assay: Anticancer activity against human HL-60(TB) cells assessed as cell growth at 10 uM after 48 hrs by sulforhodamine B assay relative to control; details: HL-60, 48 h, read-out: Activity
How it was run: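 NCI-60 human tumour panel single-dose screen: cells exposed to 10 µM compound for 48 h. Growth end point read with sulforhodamine B protein-binding dye. Expressed as percent growth of treated cells versus untreated control cells.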

SF-295 = assay: Anticancer activity against human SF295 cells assessed as cell growth at 10 uM after 48 hrs by sulforhodamine B assay relative to control; details: SF-295, 48 h, read-out: Activity; how it was run: as §1

Row | SMILES | growth at 10 µM (MDA-MB-468) | growth at 10 µM (OVCAR-4) | growth at 10 µM (MOLT-4) | growth at 10 µM (CAKI-1) | growth at 10 µM (DU-145) | growth at 10 µM (NCI-H460) | growth at 10 µM (SR [1]) | growth at 10 µM (BT-549 [2]) | growth at 10 µM (SF-268) | growth at 10 µM (EKVX) | growth at 10 µM (IGROV-1) | growth at 10 µM (COLO 205) | growth at 10 µM (SK-OV-3) | GI50 (SR [3]) | TGI (SR [3]) | CC50 (SR [3]) | GI50 (U-251) | TGI (U-251) | CC50 (U-251) | growth at 10 µM (SK-MEL-5) | other results
1 | C=C1CC[C@@H]2[C@](C)(COC(C)=O)[C@H](OC(C)=O)CC[C@@]2(C)[C@H]1CC(Nc1ccc(S(=O)(=O)Nc2ccc(Cl)nn2)cc1)C1=CCOC1=O (stereo partly drawn) | -32.3% | 30.9% | 0.4% | 31.8% | 40.2% | 14.5% | -5.26% | -9.45% | 43.3% | 87.3% | 43.3% | 18% | 86.1% | 1.35 µM | 8.1 µM | > 100 µM | 1.68 µM | 3.05 µM | 5.52 µM | 35.8% | growth at 10 µM (HT-29): -18.3%; growth at 10 µM (RXF 393): -13.4%; growth at 10 µM (NCI-H23): 58.2%; growth at 10 µM (NCI-H226): -10%; growth at 10 µM (NCI/ADR-RES): 16.7%; growth at 10 µM (A498): 89%; GI50 (BT-549 [4]): 1.58 µM; TGI (BT-549 [4]): 3.14 µM; CC50 (BT-549 [4]): 6.28 µM; growth at 10 µM (PC-3): 38.4%; growth at 10 µM (CCRF-CEM): -10.3%; growth at 10 µM (UACC-257): 44%; growth at 10 µM (HL-60(TB)): -17.5%; growth at 10 µM (SF-295): 92.8%
2 | C=C1CC[C@@H]2[C@](C)(COC(C)=O)[C@H](OC(C)=O)CC[C@@]2(C)[C@H]1CC(Nc1ccc(S(=O)(=O)Nc2nccc(C)n2)cc1)C1=CCOC1=O (stereo partly drawn) | -45.8% | 32.3% | -1.85% | 61.4% | 38.5% | 46.9% | 0.79% | -2.66% | 43.2% | 79.2% | 25.8% | 9.64% | 101% | 0.75 µM | > 100 µM | > 100 µM | 3.17 µM | 10.7 µM | 33.3 µM | 45% | growth at 10 µM (HT-29): -28.2%; growth at 10 µM (RXF 393): -38.3%; growth at 10 µM (NCI-H23): 48.4%; growth at 10 µM (NCI-H226): -12.1%; growth at 10 µM (NCI/ADR-RES): 20.9%; growth at 10 µM (A498): 96.8%; GI50 (BT-549 [4]): 2.3 µM; TGI (BT-549 [4]): 5.61 µM; CC50 (BT-549 [4]): 18.7 µM; growth at 10 µM (PC-3): 41.5%; growth at 10 µM (CCRF-CEM): -19.2%; growth at 10 µM (UACC-257): 48.5%; growth at 10 µM (HL-60(TB)): -17.3%; growth at 10 µM (SF-295): 78.7%

Reference: ChEMBL document CHEMBL4033712, “Synthesis and biological evaluation of new C-12(α/β)-(N-) sulfamoyl-phenylamino-14-deoxy-andrographolide derivatives as potent anti-cancer agents” (Bioorg Med Chem Lett, 2017)
